Sampled rows, rich in hits. Any-hit rate of the full collection: about 5.1%.
STAT1 act: activators of IFN-gamma induced STAT1 signaling. NIH 3T3 STAT1-luciferase reporter, luminescence; 100% = IFN-gamma alone, no compound. activation (% of control), % at 5.5 µM. 200,000 tested, 2.6% active;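 active means activation above the screen-wide mean activation plus 3 SD, cut at about 130% in these data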;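 further: raw ratio to IFN-gamma control signal so 100% means no change and 0% no light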
NF-kB expr up: compounds increasing NF-kB expression in human neuronal cells; NF-kB reporter expression; stronger effect = higher value; AID 1239; 190,000 tested, 1.6% active; fold change at 12.5 µM; in the data active means fold change above about 3.3
STAT1 inh: inhibitors of IFN-gamma induced STAT1 signaling | NIH 3T3 STAT1-luciferase reporter, luminescence | inhibition, % at 5.5 µM | 200,000 tested, 0.35% active;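 active means inhibition above a set limit, the mean inhibition across all tested compounds plus 3 SD, cut at about 34% in these data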;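 further: 0% = IFN-gamma with DMSO and 100% = IFN-gamma with 300 µM nifuroxazide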
STAT3 act: increases IL-6 driven STAT3 reporter signal; U3A cells, IL-6 STAT3-luciferase reporter, luminescence; 100% = signal with IL-6 EC80 alone; activation (% of control), % at 5.6 µM; 190,000 tested, 0.91% active;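 active means activation above the screen-wide mean of compound activation plus 3 SD, cut at about 130% in these data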;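 further: 0% = background luminescence of wells with medium and substrate only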
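Detection: reporter luminescence signal / Assay system: STAT1-lacking human U3A cells, STAT3 luciferase reporter / Incubation: compound pre-incubation 1 h before IL-6, then 6 h stimulation at 37 °C / Control set: IL-6-only high control / Read-out: % activation relative to IL-6 control / Probe or stimulus: Interleukin-6, 33 ng/mL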
STAT3 inh: STAT3 signaling inhibition. inhibition, % at 5.5 µM. 190,000 tested, 0.89% active. AID 862. U3A cells, IL-6 STAT3-luciferase reporter, luminescence; host cell line lacks STAT1;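 active means inhibition above the mean inhibition across all screened compounds plus 3 SD, cut at about 44% in these data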;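 further: 0% = DMSO only wells and 100% = 100 µM nifuroxazide control wells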
APP 5'UTR act: activates APP 5'UTR luciferase reporter; AID 1276; activation, % at 2 µM; 190,000 tested, 1% active; SH-SY5Y APP 5'UTR luciferase reporter, luminescence; zero percent = DMSO vehicle wells;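 active means activation above a set limit, based on mean plus 3 SD of controls, cut at about 140% in these data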
STAT1 act conf: confirmation of STAT1 signaling activators. 1,200 tested, 97% active. NIH 3T3 STAT1-luciferase reporter, IFN-gamma potentiation, luminescence; 100% = IFN-gamma EC80 alone, no compound. activation (% of control), % at 5.7 µM. shares compounds with STAT1 act;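 active means activation above a set limit carried over from the earlier primary STAT1 screen, cut at about 140% in these data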;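 further: simple ratio to median IFN-gamma plus DMSO wells so 0% means no light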
NFkB act: NF-kappaB activation in STAT1 activator counter-screen | shares compounds with STAT1 act | HEK293T NF-kB luciferase reporter, TNF-alpha stimulated, luminescence; 100% = TNF-alpha with vehicle only | activation (% of control), % at 5.7 µM | 1,200 tested, 43% active | AID 1306;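 active means activation above the mean of solvent-only control wells plus 3 SD, set per campaign, cut at about 130% in these data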;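 further: TNF-alpha given at a submaximal dose yielding about 80% of full reporter signal; values are well signal over median control so 100% means no change and 0% no light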
STAT3 act 2: counter-screen for STAT1 activators: human STAT3 activation; shares compounds with STAT1 act; U3A cells STAT3-luciferase reporter, IL-6, luminescence; cells lack STAT1; 100 = IL-6 alone, no compound effect; activation (% of control), % at 5.7 µM; 1,200 tested, 46% active; AID 1316;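 active means activation above the solvent-only control well mean plus 3 SD, set per plate batch, cut at about 110% in these data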;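 further: 0% = no luminescence and 100% = median IL-6 plus DMSO wells; higher means more STAT3 reporter activation so hits are non-selective activators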
The depositor's hits bear a star; / = not tested or not shown.

SMILES	STAT1 act	NF-kB expr up	STAT1 inh	STAT3 act	STAT3 inh	APP 5'UTR act	STAT1 act conf	NFkB act	STAT3 act 2
NC(=O)[C@@H]1CCCNc2c(I)cc([N+](=O)[O-])cc2C(=O)N[C@@H](CCCN=C(N)N)C(=O)N[C@@H](CCCN=C(N)N)C(=O)N1	100	1.1	-1	93	5	-14	/	/	/
CCc1ccc(-c2cn3c(n2)SCC3)cc1	154*	7.2*	-56	79	26	100	200*	130	96
CC(C)(O)C(=O)NN(Cc1ccccc1)c1ccccc1	106	1.1	-4	96	3	2	/	/	/
Cc1ccc(C(=O)c2cc3ccccc3o2)cc1	157*	3.9*	-62	83	23	148*	195*	139*	103
CCOc1ccc2c(c1)n(CO)c(=S)n2CO	93	0.94	8	96	8	-10	/	/	/
Cc1nn(-c2ccccc2)c2sc(C(=O)O)cc12	101	1.1	0	102	4	21	/	/	/
COc1ccc(-c2nn3c(-c4ccccc4)nnc3s2)cc1	107	1.1	-8	105	4	8	/	/	/
NC(=O)c1ccccc1N/C=C/C(=O)c1ccc(F)cc1	154*	4.2*	-59	69	39	136*	189*	112	91
Cc1ccc(C(=O)N2CCOCC2)c(F)c1F	97	1.4	1	104	3	-28	/	/	/
COc1ccccc1-c1nc(-c2ccncc2)no1	159*	2.3	-65	92	14	106	188*	131	111*
CCOC(=O)c1sc(-c2ccc(OC)cc2)cc1N	157*	7.1*	-62	105	-2	159*	206*	137*	109
Cc1cc(=O)[nH]c(SCC(=O)Nc2cc(S(=O)(=O)N(C)C)ccc2Cl)n1	96	1.1	2	100	2	-13	/	/	/
CCCCNC(=S)Nc1ccc(-c2nc3ccc(C)cc3s2)cc1	151*	11*	-57	80	26	180*	210*	143*	100
Cc1ccc(C(=O)Oc2oc(-c3ccco3)nc2C=Nc2ccc(Cl)cc2)cc1	166*	7.7*	-72	75	32	143*	200*	140*	106
COc1ccc(-c2csc(-c3ccccc3)n2)c(OC)c1	153*	12*	-61	93	13	195*	227*	144*	144*
O=C(Nc1ccc2c(c1)CCC2)c1cccs1	157*	6.2*	-61	92	14	92	198*	136*	104
CC(=O)c1c(N2CCCCC2)nc(=O)n(-c2ccccc2)c1C	104	1.3	-4	112	-10	11	/	/	/
COc1ccc2nc(SCC(=O)N3CCN(c4ccc(F)cc4)CC3)c(C#N)cc2c1	105	1	-8	103	0	23	/	/	/
N/C(=N\OC(=O)c1ccccc1Cl)c1ccncc1	162*	/	-67	92	15	94	155*	116	99
COc1ccc(-c2cc(C(=O)N3CCN(Cc4ccccc4)CC3)no2)cc1OC	107	0.88	-9	110	-5	-1	/	/	/
CCN1C(=S)SC(=O)C1=C1C=C(C)N(Cc2ccco2)C(C)=C1	198*	3	-104	114	-10	122	278*	151*	127*
CNC(=O)c1c(Cl)cnn1-c1ccc(C)cc1	161*	2.3	-70	102	2	109	164*	138*	114*
COC(=O)c1sccc1NC(=S)Nc1cc(C)cc(C)c1	88	1.2	13	96	8	-13	/	/	/
CC(C)(C)c1ccc2c(c1)C(=O)c1ccccc1C2=O	162*	5.3*	-68	102	3	162*	209*	126	107
Cc1ccc(NCc2ccc(O)c3ncccc23)cc1	107	1.4	-9	100	2	7	/	/	/
SMILES	STAT1 act	NF-kB expr up	STAT1 inh	STAT3 act	STAT3 inh	APP 5'UTR act	STAT1 act conf	NFkB act	STAT3 act 2
CCOC(=O)c1sc(-c2ccc(F)cc2)cc1N	125	2.1	-27	104	-4	95	/	/	/
OC1(c2cccc(F)c2)CCN(Cc2ccncc2)CC1	99	0.97	1	105	-1	-2	/	/	/
CCO[C@H]1OC(C(=O)N2CCOCC2)=C[C@@H](c2ccc(C(F)(F)F)cc2)[C@@H]1CCCO	104	1.1	-2	/	/	21	/	/	/
CC1CC1C(=O)Nc1ccc(-c2ccccc2)cc1 (stereo not drawn)	155*	3.3*	-62	94	5	121	162*	127	97
O=C1/C(=C/Nc2cccc([N+](=O)[O-])c2)CCc2ccccc21	169*	4.5*	-77	100	0	140*	212*	134*	108
C=CCNc1ncnc2c1cnn2-c1ccc(OC)cc1	178*	4.5*	-85	71	36	148*	234*	126	108
CC(OC(=O)Cn1c(C(F)(F)F)nc2ccccc21)C(=O)N1CCCc2ccccc21 (stereo not drawn)	96	0.9	4	97	8	17	/	/	/
COc1ccc(NC(=O)CSc2nnc(-c3cccs3)n2C)cc1OC	95	0.99	4	95	11	2	/	/	/
O=C(Nc1ccccc1)c1ccc(S(=O)(=O)N2CCCCC2)cc1	95	1	6	94	12	3	/	/	/
Cc1ccc(/C(O)=C2/C(=O)C(=O)N(Cc3cccnc3)C2c2ccccn2)cc1 (stereo not drawn)	100	1.2	0	103	-1	-1	/	/	/
CCN(CC)CCNC(=O)Cn1c(C)cc2ccccc2c1=O	102	1	-2	98	8	-8	/	/	/
CC(C)CC(=O)Nc1ccc2nn(-c3ccccc3)nc2c1	177*	6.3*	-87	93	13	179*	224*	149*	109
CN1C/C(=C\c2ccc(N3CCOCC3)cc2)C(=O)/C(=C/c2ccc(N3CCOCC3)cc2)C1	101	1.1	-1	108	-4	4	/	/	/
O=C(NC1=NCCS1)c1sc2ccccc2c1Cl	173*	7.1*	-79	103	2	146*	210*	130	116*

From PubChem BioAssay
